According to ChEMBL document CHEMBL1687816, “Effect of antacids on the pharmacokinetics of raltegravir in human immunodeficiency virus-seronegative volunteers” (Antimicrob Agents Chemother, 2010):

Legend:
[1] = Tmax in HIV-seronegative healthy volunteers at 400 mg, po administered as single dose by LC-MS/MS; type: ADME, organism-based; details: human, in vivo
Outline: (§1)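 Single fasted 400 mg oral dose was given alone or with 30 ml antacid in a crossover design with a 5- to 12-day washout. Fasting continued for 4 h post-dose. Plasma was assayed by LC/MS/MS (LLOQ 5 ng/ml). Cmax, Tmax and 12-h concentration were read visually from the profiles.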

[2] = Tmax in HIV-seronegative healthy volunteers at 400 mg, po administered as single dose by LC-MS/MS in presence of albuminium, magnesium and simethicone-containg antacid; type: ADME, organism-based; details: human, in vivo; outline: as §1
[3] = Drug level in HIV-seronegative healthy volunteers blood at 400 mg, po administered as single dose after 12 hrs by LC-MS/MS in presence of albuminium, magnesium and simethicone-containg antacid; type: ADME, organism-based; details: human, read-out: Drug uptake; outline: as §1
[4] = Drug level in HIV-seronegative healthy volunteers blood at 400 mg, po administered as single dose after 12 hrs by LC-MS/MS; type: ADME, organism-based; details: human, read-out: Drug uptake; outline: as §1
[5] = Cmax in HIV-seronegative healthy volunteers at 400 mg, po administered as single dose by LC-MS/MS in presence of albuminium, magnesium and simethicone-containg antacid; type: ADME, organism-based; parameters: dose 400 mg, route oral; details: human, in vivo; outline: as §1
[6] = AUC (0 to infinity) in HIV-seronegative healthy volunteers at 400 mg, po administered as single dose by LC-MS/MS in presence of albuminium, magnesium and simethicone-containg antacid; type: ADME, organism-based; parameters: dose 400 mg, time infinity, route oral; details: human, plasma
Outline: (§2)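 Randomized crossover in HIV-seronegative volunteers: after an 8-h overnight fast, a single observed oral 400 mg dose was given alone or with 30 ml aluminium/magnesium/simethicone antacid, with a 5- to 12-day washout between visits. Plasma was sampled at 0.5–48 h and assayed by LC/MS/MS (13C6 internal standard, linear 5–10,000 ng/ml). Noncompartmental AUC was computed by the linear-log trapezoidal rule and reported as a geometric mean.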

[7] = Cmax in HIV-seronegative healthy volunteers at 400 mg, po administered as single dose by LC-MS/MS; type: ADME, organism-based; parameters: dose 400 mg, route oral; details: human, in vivo; outline: as §1
[8] = AUC (0 to infinity) in HIV-seronegative healthy volunteers at 400 mg, po administered as single dose by LC-MS/MS; type: ADME, organism-based; parameters: dose 400 mg, route oral, time infinity; details: human, plasma; outline: as §2
[9] = AUC (0 to 12 hrs) in HIV-seronegative healthy volunteers at 400 mg, po administered as single dose by LC-MS/MS in presence of albuminium, magnesium and simethicone-containg antacid; type: ADME, organism-based; parameters: dose 400 mg, time < 12 hr, route oral; details: human, plasma; outline: as §2
[10] = AUC (0 to 12 hrs) in HIV-seronegative healthy volunteers at 400 mg, po administered as single dose by LC-MS/MS; type: ADME, organism-based; parameters: dose 400 mg, time < 12 hr, route oral; details: human, plasma; outline: as §2
[11] = tested on: Homo sapiens; experiment: Ratio of AUC (0 to 12 hrs) in HIV-seronegative healthy volunteers at 400 mg, po administered as single dose in presence of albuminium, magnesium and simethicone-containg antacid to AUC (0 to 12 hrs) in HIV-seronegative healthy volunteers at 400 mg, po administered as single dose; type: ADME, organism-based; details: in vivo
Outline: (§3)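 Randomized crossover in HIV-seronegative volunteers: after an 8-h fast, a single oral 400 mg RAL dose was given with or without 30 ml antacid (2.7 g Mg hydroxide, 3 g Al hydroxide gel, 240 mg simethicone), with a 5–12 day washout. Plasma was sampled 0.5–48 h and assayed by LC/MS/MS (LLOQ 5 ng/ml). Noncompartmental analysis; log-transformed geometric mean ratios with 90% CI; paired t tests.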

[12] = tested on: Homo sapiens; experiment: Ratio of AUC (0 to infinity) in HIV-seronegative healthy volunteers at 400 mg, po administered as single dose in presence of albuminium, magnesium and simethicone-containg antacid to AUC (0 to 12 hrs) in HIV-seronegative healthy volunteers at 400 mg, po administered as single dose; type: ADME, organism-based; details: in vivo; outline: as §3
[13] = tested on: Homo sapiens; experiment: (§4) Ratio of Cmax in HIV-seronegative healthy volunteers at 400 mg, po administered as single dose in presence of albuminium, magnesium and simethicone-containg antacid to Cmax in HIV-seronegative healthy volunteers at 400 mg, po administered as single dose; type: ADME, organism-based; details: in vivo; outline: as §3
[14] = tested on: Blood; experiment: as §4, with “drug level” for “Cmax”, “volunteers blood” for “volunteers”, “mg after 12 hrs,” for “mg,”; type: ADME, organism-based; details: human, in vivo; outline: as §3
[15] = tested on: Homo sapiens; experiment: Toxicity in HIV-seronegative healthy volunteers assessed as occurrence of mild headache at 400 mg, po administered as single dose; type: organism-based; details: in vivo
Outline: (§5)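 Clinical adverse events were assessed during the two 12-h pharmacokinetic visits and at 24 and 48 h after a single oral 400 mg dose, given with or without 30 ml antacid. Events were graded with the 2004 Division of AIDS toxicity tables. Laboratory tests were run at screening and at 24 h post-dose.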

[16] = tested on: Homo sapiens; experiment: Toxicity in HIV-seronegative healthy volunteers assessed as occurrence of mild headache at 400 mg, po administered as single dose in presence of 30 ml albuminium, magnesium and simethicone-containg antacid; type: organism-based; details: in vivo; outline: as §5
[17] = tested on: Homo sapiens; experiment: Ratio of AUC (0 to infinity) in HIV-infected patients at 400 mg, po treated after 2 hrs administration of 20 mg proton pump inhibitor omeprazole to AUC (0 to infinity) in HIV-infected patients at 400 mg, po; type: ADME, organism-based; details: in vivo
[18] = tested on: Homo sapiens; experiment: Ratio of Cmax in HIV-infected patients at 400 mg, po treated after 2 hrs administration of 20 mg proton pump inhibitor omeprazole to Cmax in HIV-infected patients at 400 mg, po; type: ADME, organism-based; details: in vivo
[19] = tested on: Homo sapiens; experiment: Ratio of drug level in HIV-infected patients at 400 mg, po treated after 2 hrs administration of 20 mg proton pump inhibitor omeprazole after 12 hrs to drug level in HIV-infected patients at 400 mg, po after 12 hrs; type: ADME, organism-based; details: in vivo
[20] = Terminal half life in human at 400 mg BID; type: ADME, organism-based; details: in vivo, read-out: beta t1/2 (converted)
[21] = Primary phase half life in human at 400 mg BID; type: ADME, organism-based; details: in vivo, read-out: alphat1/2 (converted)

SMILES: Cc1nnc(C(=O)NC(C)(C)c2nc(C(=O)NCc3ccc(F)cc3)c(O)c(=O)n2C)o1 [RALTEGRAVIR]
- Tmax [1]: 3 h
- Tmax [2]: 1 h
- concentration at 12 h [3]: 13 ng/mL
- concentration at 12 h [4]: 37 ng/mL
- Cmax [5]: 1440 ng/mL
- AUC(0-inf) [6]: 3420 ng·h/mL
- Cmax [7]: 945 ng/mL
- AUC(0-inf) [8]: 3540 ng·h/mL
- AUC(0-t) at 12 h [9]: 3300 ng·h/mL
- AUC(0-t) at 12 h [10]: 3040 ng·h/mL
- Ratio [11]: 1.08
- Ratio [12]: 0.96
- Ratio [13]: 1.53
- Ratio [14]: 0.33
- Activity [15]: 25%
- Activity [16]: 42%
- Ratio [17]: 3
- Ratio [18]: 4
- Ratio [19]: 1.5
- half-life [20]: 9 h
- half-life [21]: 1 h
